For series [1], the target named is T1, Tyrosine-protein kinase SYK (Homo sapiens, UniProt P43405). The experiment in a line: Inhibition of N-terminal 6His-tagged full length human recombinant SYK expressed in baculovirus using Biotin-AAAEEIYGEI as substrate after 60 mins by TR-FRET assay. In general terms: In TR-FRET formats the signal depends on donor and acceptor labels being close together.
Another series concerns the target Aurora kinase B (Homo sapiens, UniProt Q96GD4). As to the kind of experiment: Inhibition of N-terminal-6His-tagged full length human Aurora B expressed in baculovirus using 5FAM-PKA-tide as substrate after 120 mins by fluorescence polarization assay. Background: Polarisation of emitted light reports the rotation of a fluorescent probe.
Series [2] concerns the target T1, Tyrosine-protein kinase SYK. The experiment in a line: Inhibition of SYK in human B cells assessed as suppression of anti-IgM-induced CD69 surface expression preincubated for 30 mins followed by anti-IgM addition measured after 3.5 hrs by flow cytometric analysis. Format: cell-based. Background: In flow cytometry, cells or beads pass a laser one at a time.
For series [3], the target named is Voltage-gated inwardly rectifying potassium channel KCNH2 (Homo sapiens, UniProt Q12809). The experiment in a line: Inhibition of human ERG expressed in CHOK1 cell membranes after 2 hrs by cy3b-dofetilide-based fluorescence polarization assay.
Voltage-gated inwardly rectifying potassium channel KCNH2, sequence (Q12809 whole entry): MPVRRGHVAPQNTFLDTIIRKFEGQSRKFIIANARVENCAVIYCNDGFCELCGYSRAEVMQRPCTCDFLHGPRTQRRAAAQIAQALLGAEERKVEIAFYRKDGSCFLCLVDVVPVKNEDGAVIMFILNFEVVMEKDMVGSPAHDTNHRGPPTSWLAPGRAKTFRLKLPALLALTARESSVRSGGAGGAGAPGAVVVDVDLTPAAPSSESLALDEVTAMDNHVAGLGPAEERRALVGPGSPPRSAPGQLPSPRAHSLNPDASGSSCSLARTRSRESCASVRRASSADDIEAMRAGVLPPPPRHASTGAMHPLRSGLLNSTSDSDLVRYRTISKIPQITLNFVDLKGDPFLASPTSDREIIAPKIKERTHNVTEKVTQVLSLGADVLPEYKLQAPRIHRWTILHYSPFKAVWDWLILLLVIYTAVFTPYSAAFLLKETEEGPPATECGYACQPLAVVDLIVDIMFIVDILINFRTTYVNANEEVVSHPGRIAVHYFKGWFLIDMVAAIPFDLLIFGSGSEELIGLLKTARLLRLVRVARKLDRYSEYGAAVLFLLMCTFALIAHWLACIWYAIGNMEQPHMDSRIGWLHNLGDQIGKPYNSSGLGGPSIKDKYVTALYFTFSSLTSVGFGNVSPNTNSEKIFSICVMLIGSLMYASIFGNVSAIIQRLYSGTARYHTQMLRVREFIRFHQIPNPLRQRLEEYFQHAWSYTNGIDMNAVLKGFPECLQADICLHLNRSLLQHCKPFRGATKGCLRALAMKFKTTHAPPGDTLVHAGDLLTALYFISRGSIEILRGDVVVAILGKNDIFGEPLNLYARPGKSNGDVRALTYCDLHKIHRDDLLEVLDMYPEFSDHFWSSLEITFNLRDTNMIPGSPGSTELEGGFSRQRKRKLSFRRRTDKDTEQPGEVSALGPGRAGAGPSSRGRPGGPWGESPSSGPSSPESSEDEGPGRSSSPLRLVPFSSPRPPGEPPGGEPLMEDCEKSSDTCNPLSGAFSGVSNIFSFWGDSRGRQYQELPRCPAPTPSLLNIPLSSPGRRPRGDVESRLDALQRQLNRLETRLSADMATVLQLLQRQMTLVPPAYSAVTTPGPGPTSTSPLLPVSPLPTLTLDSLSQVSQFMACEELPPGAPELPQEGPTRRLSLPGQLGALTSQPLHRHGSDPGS
Series [4] is described as follows: Cmax in rat at 3 mg/kg, po. It is filed as ADME, organism-based. More on the design: dose 3 mg/kg, route oral. The note with it: in vivo.
Series [5] can be described thus: AUC in rat at 3 mg/kg, po. It is filed as ADME, organism-based. Particulars: in vivo.
The nature of series [6]: Dissociation constant, pKa of the compound. It is filed as physicochemical.
Series [7] addresses Vascular endothelial growth factor receptor 2 (Homo sapiens, UniProt P35968). As to the kind of experiment: Inhibition of KDR (unknown origin).
Series [8] concerns the target Tyrosine-protein kinase JAK1 (Homo sapiens, UniProt P23458). As to the kind of experiment: Inhibition of JAK1 (unknown origin).
Series [9] has as its target Leucine-rich repeat serine/threonine-protein kinase 2 (Homo sapiens, UniProt Q5S007). The experiment in a line: Inhibition of LRRK2 (unknown origin).
Series [10] concerns Rattus norvegicus. The experiment in a line: In vivo inhibition of SYK-stimulated Fc-gamma receptor mediated immune complex activation in po dosed CD rat assessed as reduction in cutaneous reverse passive Arthus reaction preincubated for 1 hr followed by ovalbumin challenge with Evans blue dye measured after 4 hrs by spectrophotometric analysis. Format: functional, organism-based. In a few lines:
(§1)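 Male CD rats (175–200 g, 8 per group, observer blind) got an oral suspension in 1% methylcellulose 1 h before challenge, with blood sampled for exposure. Challenge was iv 1% ovalbumin in saline (10 mg/kg) with 1% Evans blue. Ten min later, under isoflurane, rabbit anti-OVA IgG went intradermally at three left sites, control rabbit IgG on the right. At 4 h, 12 mm skin punches went into formamide, 16 h at 80 °C.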

The test system of series [11] is Rattus norvegicus. As to the kind of experiment: In vivo inhibition of SYK-stimulated Fc-gamma receptor mediated immune complex activation in CD rat assessed as reduction in cutaneous reverse passive Arthus reaction at 10 mg/kg, po preincubated for 1 hr followed by ovalbumin challenge with Evans blue dye measured after 4 hrs by spectrophotometric analysis. It is filed as functional. In a few lines:
as §1

Series [12] relates to Rattus norvegicus. The experiment in a line: In vivo inhibition of SYK-stimulated Fc-gamma receptor mediated immune complex activation in CD rat assessed as reduction in cutaneous reverse passive Arthus reaction at 30 mg/kg, po preincubated for 1 hr followed by ovalbumin challenge with Evans blue dye measured after 4 hrs by spectrophotometric analysis. Format: functional. The essentials:
as §1

A short description of series [13]: Genotoxicity in Salmonella typhimurium TA1537 at 5000 ug/plate in presence of metabolic activation by Ames test. Format: toxicity. The note with it: salmonella enterica subsp. enterica serovar typhimurium.
Series [14] in a line: Half life in rat at 3 mg/kg, po or 1 mg/kg, iv. The note with it: in vivo. It is filed as ADME, organism-based. The essentials:
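Screening PK in rats: oral dosing at 3 mg/kg (n = 3) and intravenous dosing at 1 mg/kg (n = 1). Blood clearance, volume of distribution at steady state, half-life and oral bioavailability were derived from these profiles.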

Series [15] deals with Tyrosine-protein kinase BTK (Homo sapiens, UniProt Q06187). As to the kind of experiment: Inhibition of BTK (unknown origin).
Tyrosine-protein kinase BTK, sequence (Q06187 whole entry): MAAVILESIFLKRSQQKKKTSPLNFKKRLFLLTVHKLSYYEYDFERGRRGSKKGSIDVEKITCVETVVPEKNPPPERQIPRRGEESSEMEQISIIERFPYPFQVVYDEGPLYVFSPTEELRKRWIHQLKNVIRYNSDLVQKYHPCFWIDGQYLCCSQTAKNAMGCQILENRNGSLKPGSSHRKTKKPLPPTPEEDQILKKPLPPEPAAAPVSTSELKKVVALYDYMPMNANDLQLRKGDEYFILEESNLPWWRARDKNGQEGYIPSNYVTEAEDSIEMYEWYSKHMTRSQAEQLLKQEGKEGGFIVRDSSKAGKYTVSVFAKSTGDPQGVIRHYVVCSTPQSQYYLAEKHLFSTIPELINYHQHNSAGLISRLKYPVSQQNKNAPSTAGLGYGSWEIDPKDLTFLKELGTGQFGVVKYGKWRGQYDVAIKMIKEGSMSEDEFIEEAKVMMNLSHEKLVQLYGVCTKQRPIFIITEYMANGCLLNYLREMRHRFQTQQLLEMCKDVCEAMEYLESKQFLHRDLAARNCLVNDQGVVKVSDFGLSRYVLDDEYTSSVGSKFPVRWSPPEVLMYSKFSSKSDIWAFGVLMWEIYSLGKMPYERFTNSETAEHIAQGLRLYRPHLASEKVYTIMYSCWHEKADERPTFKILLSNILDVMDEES
Series [16] can be described thus: Genotoxicity in Salmonella typhimurium TA1537 at 5000 ug/plate in absence of metabolic activation by Ames test. Particulars: salmonella enterica subsp. enterica serovar typhimurium. It is filed as toxicity.

Tyrosine-protein kinase JAK1, sequence (P23458 whole entry): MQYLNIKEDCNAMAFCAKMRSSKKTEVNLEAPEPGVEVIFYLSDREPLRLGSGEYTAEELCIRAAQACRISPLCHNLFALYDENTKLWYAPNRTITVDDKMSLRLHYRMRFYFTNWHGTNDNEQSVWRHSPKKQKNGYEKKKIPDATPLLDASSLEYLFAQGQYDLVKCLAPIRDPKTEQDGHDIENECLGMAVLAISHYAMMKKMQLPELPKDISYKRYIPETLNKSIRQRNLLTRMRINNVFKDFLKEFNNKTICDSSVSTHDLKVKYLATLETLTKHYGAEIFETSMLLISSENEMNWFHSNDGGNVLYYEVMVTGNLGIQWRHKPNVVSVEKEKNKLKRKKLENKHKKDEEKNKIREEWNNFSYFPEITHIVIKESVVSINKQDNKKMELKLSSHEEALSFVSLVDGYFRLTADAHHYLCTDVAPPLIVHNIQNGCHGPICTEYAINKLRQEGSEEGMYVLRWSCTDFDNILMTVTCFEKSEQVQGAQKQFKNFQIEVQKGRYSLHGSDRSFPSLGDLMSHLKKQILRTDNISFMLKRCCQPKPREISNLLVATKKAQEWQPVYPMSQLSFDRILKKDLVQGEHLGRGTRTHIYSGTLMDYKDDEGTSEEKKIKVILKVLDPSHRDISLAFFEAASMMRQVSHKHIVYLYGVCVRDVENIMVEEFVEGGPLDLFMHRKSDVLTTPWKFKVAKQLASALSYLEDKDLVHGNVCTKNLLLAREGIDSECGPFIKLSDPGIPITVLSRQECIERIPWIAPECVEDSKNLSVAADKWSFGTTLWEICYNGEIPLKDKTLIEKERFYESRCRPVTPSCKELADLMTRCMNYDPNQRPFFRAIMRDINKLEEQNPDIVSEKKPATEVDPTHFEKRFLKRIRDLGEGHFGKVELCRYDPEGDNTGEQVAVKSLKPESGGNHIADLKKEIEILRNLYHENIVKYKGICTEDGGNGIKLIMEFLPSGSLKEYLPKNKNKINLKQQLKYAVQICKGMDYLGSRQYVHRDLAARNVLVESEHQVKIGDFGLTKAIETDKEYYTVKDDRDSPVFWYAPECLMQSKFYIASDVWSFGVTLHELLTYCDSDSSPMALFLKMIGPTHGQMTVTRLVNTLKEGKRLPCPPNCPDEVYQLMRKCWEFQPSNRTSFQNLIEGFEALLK
Aurora kinase B, sequence (Q96GD4 whole entry): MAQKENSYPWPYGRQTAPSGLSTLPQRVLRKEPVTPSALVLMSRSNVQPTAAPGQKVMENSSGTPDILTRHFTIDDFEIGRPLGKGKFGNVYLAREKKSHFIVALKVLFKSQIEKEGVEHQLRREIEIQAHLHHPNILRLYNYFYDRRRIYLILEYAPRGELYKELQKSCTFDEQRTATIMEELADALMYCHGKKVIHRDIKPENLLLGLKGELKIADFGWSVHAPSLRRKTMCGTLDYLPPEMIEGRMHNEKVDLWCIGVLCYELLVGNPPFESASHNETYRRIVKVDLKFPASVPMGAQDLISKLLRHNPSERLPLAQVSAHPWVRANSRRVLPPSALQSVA
Vascular endothelial growth factor receptor 2, sequence (P35968 whole entry): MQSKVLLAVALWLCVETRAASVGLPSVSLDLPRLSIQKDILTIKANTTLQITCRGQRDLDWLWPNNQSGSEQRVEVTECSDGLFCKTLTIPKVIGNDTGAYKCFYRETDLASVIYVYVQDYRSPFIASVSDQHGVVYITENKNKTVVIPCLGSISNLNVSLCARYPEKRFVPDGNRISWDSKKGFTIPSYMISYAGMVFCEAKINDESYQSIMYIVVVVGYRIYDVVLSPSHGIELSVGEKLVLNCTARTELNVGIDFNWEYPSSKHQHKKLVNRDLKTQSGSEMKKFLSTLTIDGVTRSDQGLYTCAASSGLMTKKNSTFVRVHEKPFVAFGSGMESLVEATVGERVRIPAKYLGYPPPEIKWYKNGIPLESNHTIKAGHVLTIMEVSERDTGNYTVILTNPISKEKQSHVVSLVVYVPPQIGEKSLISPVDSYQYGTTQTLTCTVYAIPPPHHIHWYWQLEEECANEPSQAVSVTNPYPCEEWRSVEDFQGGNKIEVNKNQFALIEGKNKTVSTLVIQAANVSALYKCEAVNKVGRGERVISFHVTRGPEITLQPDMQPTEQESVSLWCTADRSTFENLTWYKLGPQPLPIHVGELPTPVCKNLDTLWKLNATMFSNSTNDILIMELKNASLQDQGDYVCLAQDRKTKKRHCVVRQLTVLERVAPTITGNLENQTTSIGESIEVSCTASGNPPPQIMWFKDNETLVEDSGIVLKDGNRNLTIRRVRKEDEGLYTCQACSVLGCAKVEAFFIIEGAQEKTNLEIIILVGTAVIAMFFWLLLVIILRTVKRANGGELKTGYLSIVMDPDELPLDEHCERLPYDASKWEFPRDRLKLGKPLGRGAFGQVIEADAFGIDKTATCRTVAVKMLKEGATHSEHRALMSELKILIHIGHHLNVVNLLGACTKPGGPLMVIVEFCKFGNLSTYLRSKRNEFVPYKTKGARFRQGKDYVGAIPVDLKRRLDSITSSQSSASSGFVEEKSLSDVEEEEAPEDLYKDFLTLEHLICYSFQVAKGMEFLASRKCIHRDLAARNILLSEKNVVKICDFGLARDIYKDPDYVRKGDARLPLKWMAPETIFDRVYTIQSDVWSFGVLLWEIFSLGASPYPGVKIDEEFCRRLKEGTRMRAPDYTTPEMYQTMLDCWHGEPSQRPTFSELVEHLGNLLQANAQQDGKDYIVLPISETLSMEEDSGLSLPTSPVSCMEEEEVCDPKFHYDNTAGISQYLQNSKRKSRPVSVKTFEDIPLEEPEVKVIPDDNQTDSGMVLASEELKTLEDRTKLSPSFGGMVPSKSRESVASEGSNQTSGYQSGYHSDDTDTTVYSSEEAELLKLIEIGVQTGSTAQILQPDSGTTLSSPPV

On to `Cn1cc(-c2cc3nccnc3c(OCC3CNCC(F)(F)C3)n2)cn1` (racemic), for which the 50% inhibitory concentration (IC50) (in general, the concentration that gives 50% inhibition) in [1] is 158 nM; against Aurora kinase B, 63.1 nM; in series [2], 631 nM; in series [3] it was over 50100 nM. Further, the Cmax – broadly, the highest concentration seen after dosing – in series [4] turned out to be 148 ng/mL. Further, the AUC (as a rule, the area under the concentration-time curve, a measure of exposure) in series [5] turned out to be 296 ng·h/mL. Also, the pKa (as a rule, the pH at which an ionisable group is half protonated) in [6] worked out at 7.

On to `Cc1ccc(-c2cc3nccnc3c(NCCCCN)n2)cc1`, for which the 50% inhibitory concentration (IC50) was 15800 nM in series [3], 1580 nM in series [7] and 2000 nM in series [8].

Consider `Cn1cc(-c2cc3nccnc3c(NCC3CNCC(F)(F)C3)n2)cn1` (racemic), for which the IC50 was 316 nM in [1], 501 nM on Aurora kinase B, 2000 nM in series [2] and over 50100 nM in series [3]. Further, the Cmax in series [4] amounted to 96 ng/mL. Besides, the exposure (AUC) in series [5] came out at 216 ng·h/mL. The same compound displayed a pKa in series [6] of 6.9.

On to `Cn1cc(-c2cc3nccnc3c(NC[C@@H]3CNCCO3)n2)cn1`, for which the IC50 in series [1] was 63.1 nM; in series [2], 158 nM; in series [3], over 50100 nM; in series [9], 251 nM; in series [8], 501 nM; in series [15], 251 nM. In the series with Rattus norvegicus [10], the inhibition result was “Dose-dependent effect”. Also, the inhibition in vivo (commonly the share of the control response that was lost under treatment) at 10 mg/kg in the series on Rattus norvegicus [11] was found to be 45%. Further, the inhibition in vivo at 30 mg/kg in the series with Rattus norvegicus [12] worked out at 85%. The Activity entry in series [13] and in series [16] was “Non-Toxic” in each case. The half-life (usually the time in which the quantity being followed falls by half) in series [14] is 1.7 h.
